Kd, MIC and Selectivity ratio data for 2 molecules are collected here from ChEMBL document CHEMBL3351483, “Desmethyl macrolides: synthesis and evaluation of 4-desmethyl telithromycin” (ACS Med Chem Lett, 2014).

Converted amounts (≈) assume the structure as drawn.

In general, Kd refers to the concentration at which binding is half-saturated. Broadly, the MIC is the lowest concentration found to suppress growth. Higher therefore signals weaker potency.

One assay has as its target Bacterial 70S ribosome. Nature of the assay: Binding affinity to Escherichia coli ribosomes after 2 hrs by fluorescence polarization assay in presence of BODIPY-labeled erythromycin A. The gist of the method: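 Competitive fluorescence polarization binding assay with isolated E. coli ribosomes and BODIPY-labelled erythromycin as the displaced probe; dissociation constant (Kd) derived from probe displacement.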
(Fluorescence polarisation rises when a labelled molecule tumbles more slowly, as on binding a larger partner.)

The test system of assay [1] is Staphylococcus aureus. Kind of assay: Antimicrobial activity against Staphylococcus aureus ATCC 33591 harboring ermA gene. Format: functional.
The test system of assay [2] is Escherichia coli. Nature of the assay: Antimicrobial activity against Escherichia coli SQ171/2058G harboring ribosome A2058G mutant. Format: functional.
For assay [3], the system named is Staphylococcus aureus. Kind of assay: Antimicrobial activity against Staphylococcus aureus UCN14 harboring ribosome A2058T mutant. The class given is functional.
Assay [4] concerns Escherichia coli. Kind of assay: Antimicrobial activity against tolC-negative wild type Escherichia coli DK/pKK3535. The class given is functional. The gist of the method:
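MIC determined against E. coli DK/pKK3535, a tolC(−) strain that lacks the outer-membrane TolC efflux pump, which recognizes antibacterial drugs, and that carries wild-type ribosomes.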

Assay [5] concerns Escherichia coli. Kind of assay: Antimicrobial activity against tolC-negative Escherichia coli DK/2058G harboring ribosome A2058G mutant. Format: functional. The gist of the method:
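MIC determination in a tolC(−) E. coli strain lacking the outer-membrane efflux pump, carrying a mixed ribosome population of wild-type and A2058G mutant at about 1:1.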

Assay [6] can be described thus: Selectivity ratio of MIC for Escherichia coli […] harboring ribosome A2058G mutant to MIC for tolC-negative wild type Escherichia coli DK/pKK3535. Format: functional.

As to `CC[C@H]1OC(=O)[C@H](C)C(=O)[C@H](C)[C@@H](O[C@@H]2O[C@H](C)C[C@H](N(C)C)[C@H]2O)[C@](C)(OC)C[C@@H](C)C(=O)[C@H](C)[C@H]2N(CCCCn3cnc(-c4cccnc4)c3)C(=O)O[C@]12C` [TELITHROMYCIN], the Kd at Bacterial 70S ribosome was determined as 6.4 nM. Also, the MIC is > 128 µg/mL against Staphylococcus aureus [1]; > 256 µg/mL against Escherichia coli [2]; > 256 µg/mL with Staphylococcus aureus [3]; 0.5 µg/mL (≈ 0.616 µM) in the assay on Escherichia coli [4]; 4 µg/mL (≈ 4.93 µM) in the assay with Escherichia coli [5].

As to `CC[C@H]1OC(=O)[C@H](C)C(=O)C[C@@H](O[C@@H]2O[C@H](C)C[C@H](N(C)C)[C@H]2O)[C@](C)(OC)C[C@@H](C)C(=O)[C@H](C)[C@H]2N(CCCCn3cnc(-c4cccnc4)c3)C(=O)O[C@]12C`, on Bacterial 70S ribosome, the Kd was found to be 6.4 nM. Besides, the MIC with Staphylococcus aureus [1] was > 128 µg/mL; in the assay with Escherichia coli [2] it was > 256 µg/mL; in the assay with Staphylococcus aureus [3], > 128 µg/mL; against Escherichia coli [4], 0.5 µg/mL (≈ 0.627 µM); in the assay with Escherichia coli [5], 1 µg/mL (≈ 1.25 µM). In addition, the Selectivity ratio in assay [6] is 4.
